Broadly, the inhibition is the share of the control response that was lost under treatment.

The values that follow come from ChEMBL document CHEMBL1122644, “Ring-substituted 1,2-dialkylated 1,2-bis(hydroxyphenyl)ethanes. 2. Synthesis and estrogen receptor binding affinity of 4,4'-, 5,5'-, and 6,6'-disubstituted metahexestrols” (J Med Chem, 1984).

In test [1] the target is Estrogen receptor (Bos taurus) (UniProt Q9XSB5+P49884). Briefly: Relative binding affinity for calf uterine estrogen receptor is the ratio of molar concentrations of 17-beta-estradiol and compound required to decrease amount of bound [3H]-E2 by 50% X 100. Format: protein assay. The method, boiled down: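 Calf uterine cytosol incubated with [3H]estradiol and competitor at 4 °C for 16 h. Free ligand removed with dextran-coated charcoal, then centrifuged and a supernatant aliquot counted. Six competitor concentrations chosen to span 50% competition on a semilog plot. Molar concentrations of unlabeled estradiol and test compound giving 50% reduction in binding were read from the plot.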

In test [2] the target is T1, Estrogen receptor (Mus musculus) (UniProt O08537+P19785). The test is described as follows: Anti-estrogenic activity in mouse uterotrophic assay at 0 ug. Format: functional. The arrangement: unit not given here. The essentials: (§1)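 Immature female NMRI mice, 20 days old (14.5 ± 1.2 g), randomized into groups of 10. Test compound in olive oil (0.1 mL) given subcutaneously daily for 3 days alongside estrone stimulation. Uteri removed 24 h after last injection, fixed in Bouin's solution, washed, dried and weighed. Readout is inhibition of estrone-stimulated uterine growth.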
T1 sequence (O08537 whole entry, looked up): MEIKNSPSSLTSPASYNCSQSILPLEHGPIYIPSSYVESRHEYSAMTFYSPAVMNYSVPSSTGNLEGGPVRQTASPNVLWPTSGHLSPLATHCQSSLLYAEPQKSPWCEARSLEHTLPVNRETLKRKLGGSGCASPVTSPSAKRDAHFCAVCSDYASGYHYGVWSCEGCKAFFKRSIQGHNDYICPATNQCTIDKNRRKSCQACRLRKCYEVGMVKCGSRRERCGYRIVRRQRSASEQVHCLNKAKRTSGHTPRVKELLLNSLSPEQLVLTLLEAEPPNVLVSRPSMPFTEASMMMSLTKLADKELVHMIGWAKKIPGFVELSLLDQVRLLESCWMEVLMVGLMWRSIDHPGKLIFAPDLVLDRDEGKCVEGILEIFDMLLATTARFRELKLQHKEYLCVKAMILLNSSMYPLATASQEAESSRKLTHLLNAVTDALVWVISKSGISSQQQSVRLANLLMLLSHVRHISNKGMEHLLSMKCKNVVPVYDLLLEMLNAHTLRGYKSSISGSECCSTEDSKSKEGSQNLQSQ
T1 sequence (P19785 whole entry, looked up): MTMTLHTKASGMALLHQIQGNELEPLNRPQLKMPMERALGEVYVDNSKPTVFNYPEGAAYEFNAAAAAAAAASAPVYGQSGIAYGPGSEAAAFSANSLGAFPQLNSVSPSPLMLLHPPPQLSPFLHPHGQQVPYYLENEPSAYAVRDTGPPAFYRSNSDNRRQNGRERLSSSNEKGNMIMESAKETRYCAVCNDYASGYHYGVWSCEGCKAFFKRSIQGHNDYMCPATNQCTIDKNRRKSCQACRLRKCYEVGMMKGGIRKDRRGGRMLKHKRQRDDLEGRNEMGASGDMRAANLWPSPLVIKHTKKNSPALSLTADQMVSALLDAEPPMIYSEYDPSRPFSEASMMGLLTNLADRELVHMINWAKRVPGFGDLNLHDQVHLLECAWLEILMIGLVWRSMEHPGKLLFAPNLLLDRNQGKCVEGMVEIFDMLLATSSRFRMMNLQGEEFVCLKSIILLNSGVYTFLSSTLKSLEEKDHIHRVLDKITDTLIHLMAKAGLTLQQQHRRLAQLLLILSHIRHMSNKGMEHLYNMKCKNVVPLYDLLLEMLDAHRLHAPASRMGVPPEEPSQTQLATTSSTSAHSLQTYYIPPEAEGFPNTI

Test [3] deals with T1, Estrogen receptor (Mus musculus). The test is described as follows: Anti-estrogenic activity in mouse uterotrophic assay at 1 ug. Format: functional. The arrangement: unit not given here. The method, boiled down: as §1
The target is the same in test [4]. The test is described as follows: Anti-estrogenic activity in mouse uterotrophic assay at 10 ug. Format: functional. Further details: unit not given here. The essentials: as §1
Test [5] shares this target. Briefly: Anti-estrogenic activity in mouse uterotrophic assay at 100 ug. Further details: unit not given here. Format: functional. The method, boiled down:
as §1

Test [6] has the same target. Briefly: Estrogenic activity in mouse uterotrophic assay at 0 ug. The class given is functional. The arrangement: unit not given here. The essentials: (§2)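 Uterotrophic test in 20-day-old immature female NMRI mice (14.5 ± 1.2 g), 10 per group. Daily s.c. injections of compound in 0.1 mL olive oil for 3 days. Uteri excised 24 h after final dose, Bouin-fixed, washed, dried and weighed to measure stimulation of uterine growth.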

Test [7] has the same target. The test is described as follows: Estrogenic activity in mouse uterotrophic assay at 10 ug. Format: functional. Further details: unit not given here. The essentials:
as §2

For test [8] the target is unchanged. The test is described as follows: Estrogenic activity in mouse uterotrophic assay at 100 ug. Format: functional. The arrangement: unit not given here. The essentials: as §2
For test [9] the target is unchanged. The test is described as follows: Estrogenic activity in mouse uterotrophic assay at 1000 ug. Format: functional. The arrangement: unit not given here. The method, boiled down:
as §2

The target is the same in test [10]. The test is described as follows: Anti-estrogenic activity as inhibition of estrone-stimulated uterine growth in mice at 1 mg/kg. The class given is functional, organism-based. Further details: dose 1 mg/kg. The essentials:
as §1

For test [11] the target is unchanged. The test is described as follows: Anti-estrogenic activity in mouse uterotrophic assay at 2.5 ug. The class given is functional. The essentials:
as §1

Test [12] shares this target. The test is described as follows: Anti-estrogenic activity in mouse uterotrophic assay at 25 ug. The class given is functional. The method, boiled down:
as §1

The target is the same in test [13]. The test is described as follows: Anti-estrogenic activity in mouse uterotrophic assay at 5 ug. The class given is functional. The essentials: as §1
Test [14] shares this target. The test is described as follows: Anti-estrogenic activity in mouse uterotrophic assay at 50 ug. The class given is functional. The method, boiled down:
as §1

Test [15] has the same target. The test is described as follows: Anti-estrogenic activity in mouse uterotrophic assay at 500 ug. Format: functional. The method, boiled down:
as §1

The target is the same in test [16]. Briefly: Estrogenic activity in mouse uterotrophic assay at 8 ug. The class given is functional. The essentials: as §2
Test [17] has the same target. The test is described as follows: Estrogenic activity in mouse uterotrophic assay at 80 ug. Format: functional. The method, boiled down:
as §2

Test [18] shares this target. Briefly: Estrogenic activity in mouse uterotrophic assay at 0.8 ug. Format: functional. The method, boiled down: as §2
The target is the same in test [19]. The test is described as follows: Estrogenic activity in mouse uterotrophic assay at 24 ug. The class given is functional. The method, boiled down: as §2
Test [20] shares this target. The test is described as follows: Anti-estrogenic activity as inhibition of estrone-stimulated uterine growth in mice at 2.5 mg/kg. The arrangement: dose 2.5 mg/kg. Format: functional, organism-based. The method, boiled down:
as §1

Test [21] shares this target. Briefly: Estrogenic activity as uterotrophic effect in mice at 800 ug dose. Format: functional. The essentials:
as §2

Test [22] shares this target. Briefly: Anti-estrogenic activity in mouse uterotrophic assay at 250 ug. The class given is functional. The method, boiled down: as §1
For test [23] the target is unchanged. The test is described as follows: Estrogenic activity in mouse uterotrophic assay at 800 ug. The class given is functional. The essentials:
as §2

The target is the same in test [24]. The test is described as follows: Estrogenic activity in mouse uterotrophic assay at 16 ug. Format: functional. The method, boiled down: as §2
The target is the same in test [25]. Briefly: Estrogenic activity in mouse uterotrophic assay at 2 ug. The class given is functional. The essentials: as §2
The target is the same in test [26]. Briefly: Estrogenic activity in mouse uterotrophic assay at 240 ug. The class given is functional. The essentials:
as §2

For test [27] the target is unchanged. The test is described as follows: Anti-estrogenic activity as inhibition of estrone-stimulated uterine growth in mice at 50 mg/kg. Format: functional, organism-based. Further details: dose 50 mg/kg. The method, boiled down:
as §1

Test [28] shares this target. Briefly: Anti-estrogenic activity as inhibition of estrone-stimulated uterine growth in mice at 5 mg/kg. Format: functional, organism-based. The arrangement: dose 5 mg/kg. The method, boiled down:
as §1

For test [29] the target is unchanged. The test is described as follows: Anti-estrogenic activity as inhibition of estrone-stimulated uterine growth in mice at 25 mg/kg. The class given is functional, organism-based. The arrangement: dose 25 mg/kg. The essentials:
as §1

The target is the same in test [30]. The test is described as follows: Anti-estrogenic activity as inhibition of estrone-stimulated uterine growth in mice at 100 mg/kg. Further details: dose 100 mg/kg. The class given is functional, organism-based. The essentials:
as §1

Test [31] has the same target. Briefly: Anti-estrogenic activity as inhibition of estrone-stimulated uterine growth in mice at 250 mg/kg. Further details: dose 250 mg/kg. The class given is functional, organism-based. The method, boiled down: as §1
The target is the same in test [32]. The test is described as follows: Estrogenic activity in mouse uterotrophic assay at 1 ug. Format: functional. The method, boiled down:
as §2

Test [33] shares this target. The test is described as follows: Anti-estrogenic activity as inhibition of estrone-stimulated uterine growth in mice at 10 mg/kg. Format: functional, organism-based. The arrangement: dose 10 mg/kg. The method, boiled down: as §1
For test [34] the target is unchanged. Briefly: Estrogenic activity in mouse uterotrophic assay at 0.1 ug. The class given is functional. The method, boiled down:
as §2

In the case of `CCc1cc(C(CC)C(CC)c2ccc(O)c(CC)c2)ccc1O` (centres undefined), the RBA in [1] turned out to be 1.2.

In the case of `CC[C@H](c1ccc(O)cc1)[C@@H](CC)c1ccc(O)cc1`, in [1], the RBA came out at 27.

Turning to `CCC(c1ccc(O)c(C)c1)C(CC)c1ccc(O)c(C)c1` (centres undefined), the RBA in [1] came to 8.1.

As to `CCC(c1ccc(O)c(C(C)=O)c1)C(CC)c1ccc(O)c(C(C)=O)c1` (centres undefined), in test [1], the RBA is below 0.01.

Turning to `CCC(c1ccc(N)c(O)c1)C(CC)c1ccc(N)c(O)c1` (centres undefined), in [1], the RBA is 0.52. Besides, the Activity in test [2] came out at 14.8; in test [3], 33; in test [4], 41.7; in test [5], 42.3; in [6] it was 13.9; in test [7], 19.9. Also, the figures for the Activity in [8] and in test [9] were 19.5 and 36.6, respectively. In [10], this compound had an inhibition of 29%.

For `CCC(c1ccc(O)c(F)c1)C(CC)c1ccc(O)c(F)c1` (centres undefined), the RBA in test [1] worked out at 16.

`CCC(c1ccc([N+](=O)[O-])c(O)c1)C(CC)c1ccc([N+](=O)[O-])c(O)c1` (centres undefined): the RBA in test [1] was 0.02.

Consider `CCC(c1ccc(I)c(O)c1)C(CC)c1ccc(I)c(O)c1` (centres undefined), for which, in test [1], the RBA is below 0.01.

For the compound `CCC(c1ccc(CN(C)C)c(O)c1)C(CC)c1ccc(CN(C)C)c(O)c1` (centres undefined), in [1], the RBA is below 0.01.

With `CCC(c1ccc(O)cc1O)C(CC)c1ccc(O)cc1O` (centres undefined), in test [1], the RBA was determined as 32.

Regarding `CCC(c1cccc(O)c1)C(CC)c1cccc(O)c1` (centres undefined), the RBA in test [1] is 10. Further, the Activity came to 12.5 in [2]; 29.5 in test [11]; 28.1 in [12]; 23.5 in test [13]; 28.3 in test [14]; 30.9 in test [15]. Besides, the Activity is 14.4 in test [16]; 30.5 in test [17]; 10.7 in test [6]; 11.8 in test [18]; 18.5 in test [19]. Also, the inhibition in test [20] came out at 27%. The compound further registered a Weight (mg/g) in test [21] of 30.8%.

With `CCC(c1ccc(F)c(O)c1)C(CC)c1ccc(F)c(O)c1` (centres undefined), the RBA in test [1] amounted to 1.1. Besides, the Activity in test [2] was 13.5; in test [3], 34.2; in [5] it was 22.4; in test [12], 28.6; in test [22], 24.4; in [13] it was 30.2. For the same compound, the Activity in test [14] was determined as 24.7; in [16] it was 18.5; in test [17] it was 31.8; in test [23], 32.6; in [6] it was 8.7; in test [24], 25.4. Besides, the Activity in test [25] came to 8.9; in [26] it was 32.8. For the same compound, the inhibition was 50% in [27]; 25% in test [28]; 32% in test [29]; 60% in [30]; 7% in test [10]; 51% in [31].

`CCC(c1ccc(O)c(CN(C)C)c1)C(CC)c1ccc(O)c(CN(C)C)c1` (centres undefined): in [1], the RBA came out at 0.04.

As for `CCC(c1ccc(Cl)c(O)c1)C(CC)c1ccc(Cl)c(O)c1` (centres undefined), in test [1], the RBA was found to be 0.07.

`CCC(c1ccc(N(C)C)c(O)c1)C(CC)c1ccc(N(C)C)c(O)c1` (centres undefined): the RBA in [1] was below 0.01.

On to `CCC(c1ccc(O)c(N)c1)C(CC)c1ccc(O)c(N)c1` (centres undefined), for which the RBA in [1] was 5.6.

On to `CCC(c1ccc(C)c(O)c1)C(CC)c1ccc(C)c(O)c1` (centres undefined), for which, in test [1], the RBA stood at 0.73. Besides, the Activity amounted to 14.8 in test [2]; 34.3 in test [3]; 39.6 in test [4]; 41.8 in [5]; 13.9 in [6]; 21.7 in test [32]. Moreover, the Activity was found to be 45 in [7], 46.2 in test [8], 43.5 in test [9] and 14.3 in [34]. The inhibition in test [33] was 3%; in [10] it was 24%.

In the case of `CCC(c1ccc(Br)c(O)c1)C(CC)c1ccc(Br)c(O)c1` (centres undefined), in [1], the RBA was determined as 0.03.

As for `CCC(c1ccc(O)c([N+](=O)[O-])c1)C(CC)c1ccc(O)c([N+](=O)[O-])c1` (centres undefined), the RBA in test [1] came out at 0.14.

Consider `CCC(c1ccc(O)c(Cl)c1)C(CC)c1ccc(O)c(Cl)c1` (centres undefined), for which the RBA in test [1] was 1.6.
